Values after ≈ are worked out from the molar mass of the structure shown.

Data on 21 molecules can be found in ChEMBL document CHEMBL2384923, “Design, synthesis and antimicrobial activities evaluation of Schiff base derived from secnidazole derivatives as potential FabH inhibitors” (Bioorg Med Chem, 2013).

The subject of one test is Staphylococcus aureus. Put plainly: Antimicrobial activity against Staphylococcus aureus ATCC 6538 after 24 hrs by two fold serial dilution method. It is filed as functional. Particulars: ATCC 6538, 24 h. Summed up:
(§1)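 Tested per NCCLS by two-fold serial dilution in nutrient broth. The inoculum came from 24 h cultures on nutrient agar at 37 ± 1 °C and was adjusted with sterile saline to 1 ×10^4-105 CFU. […] Tubes were incubated at 37 ± 1 °C, and MIC was read visually after 24 h. Kanamycin and DDCP served as standards.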

The next test concerns Bacillus subtilis. Briefly: Antimicrobial activity against Bacillus subtilis ATCC 530 after 24 hrs by two fold serial dilution method. It is filed as functional. Particulars: ATCC 530, 24 h. In short, it runs like this: as §1
Another test deals with Pseudomonas aeruginosa. Put plainly: Antimicrobial activity against Pseudomonas aeruginosa ATCC 27853 after 24 hrs by two fold serial dilution method. Format: functional. Conditions: ATCC 27853, 24 h. In short, it runs like this:
as §1

The nature of test [1]: Inhibition of Escherichia coli N-terminal His-tagged full length FabH expressed in Escherichia coli BL21 (DE3) using [3H]acetyl-CoA as substrate assessed as incorporation of [3H] signal into product after 25 mins by liquid scintillation counting analysis. In short, it runs like this:
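His-tagged FabH was purified on Ni-NTA. Holo-ACP was made from apo-ACP with ACPS and CoA. The 20 µL reaction held pH 7.0 sodium phosphate (20 mM), 0.5 mM DTT, 0.25 mM MgCl₂, 2.5 µM holo-ACP and 1 nM FabH, preincubated 1 min. The reaction started with a 2 µL mix of 25 µM acetyl-CoA and 0.75 µCi [³H]acetyl-CoA and ran 25 min. It was stopped with ice-cold TCA, and the washed pellet was counted. Inhibitors were added from DMSO stock, ≤2% DMSO final, and IC50 was determined.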

For the next test, the system named is Escherichia coli. Put plainly: Antimicrobial activity against Escherichia coli ATCC 25922 after 24 hrs by two fold serial dilution method. Format: functional. Particulars: ATCC 25922, 24 h. Summed up: as §1

For the molecule `COc1ccc(/C=N/NC(=O)Cn2c([N+](=O)[O-])cnc2C)cc1`, the MIC in the test on Staphylococcus aureus stood at 12.5 µg/mL (≈ 39.4 µM); in the test on Bacillus subtilis, 6.25 µg/mL (≈ 19.7 µM); in the test with Pseudomonas aeruginosa it was 6.25 µg/mL (≈ 19.7 µM); in the test with Escherichia coli it was 6.25 µg/mL (≈ 19.7 µM). In addition, the IC50 in test [1] amounted to 4.5 µM.

With `Cc1ncc([N+](=O)[O-])n1CC(=O)N/N=C/c1ccc([N+](=O)[O-])cc1`, the MIC in the test with Staphylococcus aureus was 25 µg/mL (≈ 75.2 µM); in the test with Bacillus subtilis, 50 µg/mL (≈ 150 µM); in the test with Pseudomonas aeruginosa, 25 µg/mL (≈ 75.2 µM); with Escherichia coli, 25 µg/mL (≈ 75.2 µM).

Take `Cc1ncc([N+](=O)[O-])n1CC(=O)N/N=C/c1ccc(O)cc1`: the MIC with Staphylococcus aureus is above 100 µg/mL; against Bacillus subtilis it was above 100 µg/mL; with Pseudomonas aeruginosa, above 100 µg/mL; with Escherichia coli it was 50 µg/mL (≈ 165 µM).

As to `Cc1ccc(/C=N/NC(=O)Cn2c([N+](=O)[O-])cnc2C)cc1`, the MIC is 12.5 µg/mL (≈ 41.5 µM) against Staphylococcus aureus, 25 µg/mL (≈ 83 µM) in the test with Bacillus subtilis, 6.25 µg/mL (≈ 20.7 µM) against Pseudomonas aeruginosa and 6.25 µg/mL (≈ 20.7 µM) in the test on Escherichia coli. For the same molecule, in test [1], the IC50 was found to be 6.2 µM.

With `Cc1ncc([N+](=O)[O-])n1CC(=O)N/N=C/c1ccc(N(C)C)cc1`, the MIC with Staphylococcus aureus is 25 µg/mL (≈ 75.7 µM); with Bacillus subtilis, 12.5 µg/mL (≈ 37.8 µM); against Pseudomonas aeruginosa it was 12.5 µg/mL (≈ 37.8 µM); in the test with Escherichia coli it was 12.5 µg/mL (≈ 37.8 µM). The 50% inhibitory concentration (IC50) in test [1] amounted to 15.9 µM.

As to `Cc1ncc([N+](=O)[O-])n1CC(=O)N/N=C/c1cccc(F)c1`, the MIC against Staphylococcus aureus stood at 25 µg/mL (≈ 81.9 µM); in the test with Bacillus subtilis, 25 µg/mL (≈ 81.9 µM); with Pseudomonas aeruginosa, 50 µg/mL (≈ 164 µM); with Escherichia coli it was 50 µg/mL (≈ 164 µM).

`Cc1ncc([N+](=O)[O-])n1CC(=O)N/N=C/c1cccc(Br)c1`: the MIC against Staphylococcus aureus is above 100 µg/mL; in the test with Bacillus subtilis, above 100 µg/mL; against Pseudomonas aeruginosa, 50 µg/mL (≈ 137 µM); in the test with Escherichia coli, 25 µg/mL (≈ 68.3 µM).

`Cc1ncc([N+](=O)[O-])n1CC(=O)N/N=C/c1cccc(Cl)c1`: the MIC was 50 µg/mL (≈ 155 µM) against Staphylococcus aureus, 50 µg/mL (≈ 155 µM) in the test with Bacillus subtilis, 50 µg/mL (≈ 155 µM) in the test with Pseudomonas aeruginosa and 25 µg/mL (≈ 77.7 µM) in the test with Escherichia coli.

On to `Cc1ncc([N+](=O)[O-])n1CC(=O)N/N=C/c1cccc([N+](=O)[O-])c1`, for which the MIC with Staphylococcus aureus is 50 µg/mL (≈ 150 µM); against Bacillus subtilis, above 100 µg/mL; against Pseudomonas aeruginosa, 50 µg/mL (≈ 150 µM); in the test on Escherichia coli, 25 µg/mL (≈ 75.2 µM).

Take `COc1cccc(/C=N/NC(=O)Cn2c([N+](=O)[O-])cnc2C)c1`: the MIC against Staphylococcus aureus turned out to be 25 µg/mL (≈ 78.8 µM); against Bacillus subtilis, 50 µg/mL (≈ 158 µM); with Pseudomonas aeruginosa it was 50 µg/mL (≈ 158 µM); in the test with Escherichia coli it was 25 µg/mL (≈ 78.8 µM).

Regarding `Cc1ncc([N+](=O)[O-])n1CC(=O)N/N=C/c1ccccc1Cl`, the MIC is 50 µg/mL (≈ 155 µM) against Staphylococcus aureus, 50 µg/mL (≈ 155 µM) against Bacillus subtilis, above 100 µg/mL in the test with Pseudomonas aeruginosa and above 100 µg/mL against Escherichia coli.

`Cc1ncc([N+](=O)[O-])n1CC(=O)N/N=C/c1ccccc1F`: the MIC with Staphylococcus aureus, with Bacillus subtilis, against Pseudomonas aeruginosa and in the test on Escherichia coli was above 100 µg/mL throughout. In addition, in test [1], the IC50 was 47.5 µM.

`Cc1ncc([N+](=O)[O-])n1CC(=O)N/N=C/c1ccccc1[N+](=O)[O-]`: the MIC against Staphylococcus aureus amounted to 12.5 µg/mL (≈ 37.6 µM); against Bacillus subtilis, 12.5 µg/mL (≈ 37.6 µM); against Pseudomonas aeruginosa, 25 µg/mL (≈ 75.2 µM); with Escherichia coli it was 25 µg/mL (≈ 75.2 µM). The IC50 in test [1] worked out at 19.8 µM.

Turning to `COc1ccccc1/C=N/NC(=O)Cn1c([N+](=O)[O-])cnc1C`, the MIC was above 100 µg/mL in the test with Staphylococcus aureus, above 100 µg/mL against Bacillus subtilis, 50 µg/mL (≈ 158 µM) with Pseudomonas aeruginosa and 50 µg/mL (≈ 158 µM) against Escherichia coli. In addition, in test [1], the IC50 came to 42.4 µM.

As for `Cc1ncc([N+](=O)[O-])n1CC(=O)N/N=C/c1ccc(F)cc1F`, the MIC came out at 25 µg/mL (≈ 77.3 µM) in the test on Staphylococcus aureus, 50 µg/mL (≈ 155 µM) against Bacillus subtilis, 50 µg/mL (≈ 155 µM) in the test with Pseudomonas aeruginosa and 50 µg/mL (≈ 155 µM) against Escherichia coli.

Take `COc1ccc(/C=N/NC(=O)Cn2c([N+](=O)[O-])cnc2C)cc1OC`: the MIC against Staphylococcus aureus is 12.5 µg/mL (≈ 36 µM); against Bacillus subtilis, 25 µg/mL (≈ 72 µM); against Pseudomonas aeruginosa, 12.5 µg/mL (≈ 36 µM); with Escherichia coli, 12.5 µg/mL (≈ 36 µM). Also, the IC50 in test [1] is 8.8 µM.

For `Cc1cc(/C=N/NC(=O)Cn2c([N+](=O)[O-])cnc2C)cc(C)c1C`, the MIC was 3.13 µg/mL (≈ 9.5 µM) against Staphylococcus aureus, 3.13 µg/mL (≈ 9.5 µM) against Bacillus subtilis, 6.25 µg/mL (≈ 19 µM) in the test with Pseudomonas aeruginosa and 3.13 µg/mL (≈ 9.5 µM) in the test on Escherichia coli. The IC50 in test [1] was 2.3 µM.

Take `Cc1ncc([N+](=O)[O-])n1CC(=O)N/N=C/c1ccc(Cl)cc1`: the MIC was above 100 µg/mL with Staphylococcus aureus, above 100 µg/mL with Bacillus subtilis, 50 µg/mL (≈ 155 µM) with Pseudomonas aeruginosa and 50 µg/mL (≈ 155 µM) in the test with Escherichia coli.

Turning to `Cc1ncc([N+](=O)[O-])n1CC(=O)N/N=C/c1ccc(Br)cc1`, the MIC against Staphylococcus aureus was 25 µg/mL (≈ 68.3 µM); against Bacillus subtilis it was 25 µg/mL (≈ 68.3 µM); in the test with Pseudomonas aeruginosa, 12.5 µg/mL (≈ 34.1 µM); in the test on Escherichia coli, 25 µg/mL (≈ 68.3 µM).

Regarding `Cc1ncc([N+](=O)[O-])n1CC(=O)N/N=C/c1ccc(F)cc1`, the MIC against Staphylococcus aureus, against Bacillus subtilis, with Pseudomonas aeruginosa and against Escherichia coli was above 100 µg/mL in each case. The IC50 in test [1] stood at 58.3 µM.

Consider `NC[C@H]1O[C@H](O[C@H]2[C@H](O)[C@@H](O[C@H]3O[C@H](CO)[C@@H](O)[C@H](N)[C@H]3O)[C@H](N)C[C@@H]2N)[C@H](O)[C@@H](O)[C@@H]1O` [KANAMYCIN], for which the MIC with Staphylococcus aureus was found to be 1.56 µg/mL (≈ 3.22 µM); with Bacillus subtilis it was 1.56 µg/mL (≈ 3.22 µM); with Pseudomonas aeruginosa it was 3.13 µg/mL (≈ 6.46 µM); with Escherichia coli, 3.13 µg/mL (≈ 6.46 µM).

As a reminder, the MIC is the lowest concentration found to suppress growth. High values mean weaker potency, low ones greater potency. In general, IC50 refers to the concentration that inhibits the measured activity by half.
